Compound activity from PubChem BioAssay.
This is a sample that favours compounds with a hit; in the whole collection about 2% have one here.
dFosB act-1 = activators of mouse delta FosB homodimer | P13346 | purified delta FosB, TAMRA-CDK5 oligo fluorescence polarization; percent of positive-control signal above neutral wells | activation, % at 25 µM | 340,000 tested, 0.99% active | AID 493131;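 active = mean activation above about 17%, with every replicate also reaching it, limit read from the data, passing the limit was not always enough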
Target sequence (P13346 whole entry, looked up): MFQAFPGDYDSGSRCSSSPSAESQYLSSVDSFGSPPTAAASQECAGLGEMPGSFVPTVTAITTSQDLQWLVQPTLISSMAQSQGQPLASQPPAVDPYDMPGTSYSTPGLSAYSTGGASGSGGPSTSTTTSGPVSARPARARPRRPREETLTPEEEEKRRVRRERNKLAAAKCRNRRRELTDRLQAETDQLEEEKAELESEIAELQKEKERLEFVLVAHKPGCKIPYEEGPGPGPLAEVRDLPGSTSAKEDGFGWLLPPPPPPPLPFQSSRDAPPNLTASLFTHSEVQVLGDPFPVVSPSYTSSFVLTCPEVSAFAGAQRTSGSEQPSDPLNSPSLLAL
CAL PDZ FP-1 = CAL PDZ (human) peptide binding inhibition; purified CAL PDZ, TMR-peptide fluorescence polarization, 1 h; 300,000 tested, 0.92% active; AID 602252; Q9HD26; inhibition, % at 24.9 µM;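 active = mean inhibition of at least 30% with at least half of replicates also reaching 30%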
S100A4 inh HTS = S100A4-myosin IIA interaction inhibition; inhibition, % at 10.7 µM; 360,000 tested, 0.14% active; P26447; S100A4/TAMRA-MyoIIA peptide fluorescence polarization;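 active = mean inhibition of at least 70% across replicates, with every replicate also reaching that level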
Target sequence (P26447 whole entry, looked up): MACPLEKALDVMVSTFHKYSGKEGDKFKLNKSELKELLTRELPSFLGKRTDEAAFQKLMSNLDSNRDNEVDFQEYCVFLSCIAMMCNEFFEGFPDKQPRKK
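Compound dosing: one dose per compound; test system: human S100A4 monomer with TAMRA-labelled myosin IIA peptide; probe or stimulus: TAMRA-labelled myosin IIA heavy-chain peptide probe, 5 nM; medium: HEPES buffer with Ca2+, pH 7.2; schedule: 5 min incubation before reading; benchmarks: neutral control DMSO, positive control TFP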
CAL PDZ FP-2 = blocks peptide binding to human CAL PDZ domain | Q9HD26 | purified CAL PDZ, TMR-peptide fluorescence polarization, 1 h | inhibition, % at 20 µM | 330,000 tested, 0.02% active;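 active = highest replicate inhibition of at least 40%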
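Control set: unlabelled peptide and DMSO controls / Material: purified CerCALP PDZ construct / Timing: 1 h incubation at room temperature before polarization reading / Doses: 20 µM, one dose / Detection: fluorescence polarization (mP)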
Statin myotox sup = protects C2C12 myotubes from simvastatin toxicity; ATP luminescence, 48 h; scaled: DMSO 0, geranylgeraniol control 100; rescue of ATP level, % at 7.49 µM; 330,000 tested, 0.78% active; AID 602340;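 active = mean ATP rescue above about 67%, or every replicate alone reaching that limit, limit read from the data, passing the limit was not always enough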;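 note: myotubes were challenged with 10 µM simvastatin during compound exposure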
CDK5 p35 inh = blocks human CDK5/p35 kinase activity; Q00535+Q15078; Recombinant CDK5/p35, ADP-Glo luminescence, 60 min; inhibition, % at 10 µM; 330,000 tested, 0.01% active;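 active = highest replicate inhibition of at least 50% and at least 75% of replicates reaching 50%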
dFosB act-2 = enhances mouse delta FosB homodimer binding to DNA | shares compounds with dFosB act-1 | purified delta FosB, TAMRA-CDK5 oligo fluorescence polarization; normalised: neutral wells 0, positive control 100 | activation, % at 24.9 µM | 2,400 tested, under 10 active;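 active = highest replicate activation at or above 34% and every replicate reaching that threshold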;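 note: higher polarization means more probe DNA bound by delta FosB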
Large screens that a line does not name were inactive (follow-up assays come after a bar, where shown).

CCOC(=O)c1cc(-c2csc(N/N=C/c3ccccc3Cl)n2)on1	none (no result: Statin myotox sup)
O=c1[nH]c(SCc2ccccc2)nc2c1cnn2-c1ccc(F)cc1	none (no result: CAL PDZ FP-1)
COc1cc(C)c(S(=O)(=O)N2CCCC2)cc1C(C)C	none
COCCCn1c(SCC(=O)Nc2sc3c(c2C#N)CCCC3)nnc1-c1ccncc1	none
O=C1Cc2c([nH]c3ccc([N+](=O)[O-])cc23)-c2ccccc2N1	dFosB act-1 31 (no result: Statin myotox sup) | dFosB act-2 inactive
CSc1cccc(NC(=O)NCc2cccc(CNC(=O)Nc3cccc(SC)c3)c2)c1	dFosB act-1 25 | dFosB act-2 inactive
Oc1ccc(Br)cc1-c1cc(-c2ccc(Cl)cc2)n[nH]1	dFosB act-1 27.8 (no result: S100A4 inh HTS, Statin myotox sup) | dFosB act-2 inactive
CN(C)CCN(C(=O)c1ccc(Br)s1)c1nc2cc3c(cc2s1)OCCO3	dFosB act-1 19 (no result: Statin myotox sup) | dFosB act-2 inactive
Cc1ccc(NC(=O)C2CC(=O)n3c(nc4ccccc43)N2)cc1Cl (stereo not given)	dFosB act-1 31 (no result: CAL PDZ FP-1) | dFosB act-2 inactive
CSc1nc2sc(-c3ccccc3)cc2c(=O)n1N	dFosB act-1 65.3 (no result: S100A4 inh HTS) | dFosB act-2 inactive
COc1cc(-c2cc(C(=O)Nc3cc(S(=O)(=O)N4CCOCC4)ccc3O)c3ccccc3n2)cc(OC)c1OC	none
Cc1ccccc1C(=O)Nc1cccc(NC(=S)NC(=O)c2cccs2)c1	dFosB act-1 50.2 (no result: S100A4 inh HTS) | dFosB act-2 inactive
CC(=O)c1ccc(N2CCN(S(=O)(=O)c3ccc4c(c3)CC(C)N4C(C)=O)CC2)cc1 (stereo not given)	none
NC(=O)C1CCCN(Cc2c(C(=O)N3CCc4ccccc4C3)nc3ccc(Cl)cn23)C1 (stereo not given)	none
O=C(Cn1cnc2sc(-c3ccccc3)cc2c1=O)NCCc1ccccc1	dFosB act-1 53 (no result: Statin myotox sup) | dFosB act-2 inactive
O=C(CSc1nc2ccccc2c(=O)n1Cc1ccc(Cl)cc1)NCc1cccs1	dFosB act-1 26.8 | dFosB act-2 inactive
CC1CN(S(=O)(=O)c2cccc(C(=O)OCC(=O)c3cccs3)c2)CC(C)O1 (stereo not given)	none (no result: S100A4 inh HTS)
O=C(Nc1ccccc1N1CCOCC1)c1cc(=O)[nH]c2ccccc12	none
CCNC1CCC(Nc2ccnc3cc(Cl)ccc23)CC1 (stereo not given)	dFosB act-1 20 | dFosB act-2 inactive
O=C(Nc1cccc(-c2nc3cccnc3s2)c1)c1ccc(Cl)nc1	dFosB act-1 27 | dFosB act-2 inactive
Cc1nn(Cc2ccc(Cl)cc2)c(C)c1NC(=O)Cn1nc([N+](=O)[O-])c(Cl)c1C	dFosB act-1 20 (no result: CAL PDZ FP-1, S100A4 inh HTS) | dFosB act-2 inactive
CCOc1ccc(-c2c(C(=O)N/N=C/c3ccc(Cl)cc3)nnn2-c2nonc2N)cc1	dFosB act-1 45 (no result: CDK5 p35 inh) | dFosB act-2 inactive
Cc1nn(Cc2ccccc2)c(Cl)c1C(=O)NCCc1ccccc1	none (no result: Statin myotox sup)
CCOC(=O)c1cccc(NC(=O)Cn2c(CC(=O)NC)nc3ccccc32)c1	dFosB act-1 41 (no result: CAL PDZ FP-1, S100A4 inh HTS, Statin myotox sup) | dFosB act-2 inactive
COc1cc(NC(C)=O)ccc1NC(=O)c1cc2ccccc2o1	none (no result: CAL PDZ FP-1)
Cc1nn(Cc2ccc(Cl)cc2Cl)c(C)c1NC(=O)Cn1nc([N+](=O)[O-])c(Cl)c1C	dFosB act-1 44 (no result: S100A4 inh HTS, Statin myotox sup) | dFosB act-2 inactive
O=C(Nc1cccnc1)c1cc(-c2cccnc2)nc2ccc(Br)cc12	none (no result: Statin myotox sup)
O=C(COC(=O)c1ccc(S(=O)(=O)N2CCCCC2)cc1)Nc1ccccc1	dFosB act-1 21 | dFosB act-2 inactive
O=C(COc1ccc([N+](=O)[O-])cc1)Nc1ccccc1C(=O)NC1CC1	dFosB act-1 25.6 | dFosB act-2 inactive
